Screening data as filed in PubChem BioAssay.
Only some compounds are listed: those with a hit (about 1.9% of all), similar ones and a draw of the others.
TbHK1 inh: blocks Trypanosoma brucei hexokinase 1 activity | recombinant TbHK1, G6PDH-coupled NADH A340 | hit rate 0.11% among 220,000 | AID 1430 | inhibition, % at 10 µM;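 active = inhibition of 50% or more in the single-dose primary screen; inactive = inhibition below 50%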
Hck Nef HTS: human Hck-Nef kinase inhibition; Recombinant Hck-YEEI plus Nef, Z-Lyte FRET kinase assay; P08631; AID 463187; inhibition, % at 20 µM; hit rate 0.68% among 220,000;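 active = Hck-Nef kinase inhibition above about 50%, limit read from the data; inactive = inhibition below that limit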;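 note: 0% = DMSO with Hck plus Nef and 100% = Hck alone without Nef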
Runt-SMMHC FRET: blocks binding of human RUNX1 Runt domain to CBFb-SMMHC | Q01196+Q13951 | Cerulean-Runt/Venus-CBFb-SMMHC FRET ratio 530/480, 1 h | inhibition, % at 20 µM | hit rate 0.74% among 220,000;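 active = mean inhibition across duplicate retests at 20 µM reaching about 50%, limit read from the data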;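 note: 0% = DMSO wells and 100% = wells with excess untagged CBFb-SMMHC; inhibitors lower the FRET ratio by blocking Runt binding to CBFb-SMMHC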
Target sequence (Q01196 whole entry, looked up, the tested form may be a part): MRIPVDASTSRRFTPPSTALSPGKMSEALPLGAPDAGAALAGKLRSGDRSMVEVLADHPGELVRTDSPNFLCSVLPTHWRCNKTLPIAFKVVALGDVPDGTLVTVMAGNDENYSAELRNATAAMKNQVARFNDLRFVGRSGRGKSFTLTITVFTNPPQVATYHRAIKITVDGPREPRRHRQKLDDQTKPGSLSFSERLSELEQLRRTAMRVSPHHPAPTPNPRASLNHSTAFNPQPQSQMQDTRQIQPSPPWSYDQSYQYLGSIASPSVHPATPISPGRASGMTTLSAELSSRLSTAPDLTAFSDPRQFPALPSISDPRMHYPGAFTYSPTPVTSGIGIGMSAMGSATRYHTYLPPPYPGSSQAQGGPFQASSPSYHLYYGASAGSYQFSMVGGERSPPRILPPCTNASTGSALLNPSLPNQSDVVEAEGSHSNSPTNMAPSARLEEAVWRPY
Target sequence (Q13951 whole entry, looked up, the tested form may be a part): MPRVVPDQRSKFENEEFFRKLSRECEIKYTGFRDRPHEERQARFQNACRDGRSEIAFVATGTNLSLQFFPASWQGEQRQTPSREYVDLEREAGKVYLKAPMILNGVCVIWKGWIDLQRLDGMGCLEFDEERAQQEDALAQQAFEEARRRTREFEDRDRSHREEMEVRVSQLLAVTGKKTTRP
Runt-CBFb FRET: blocks binding of human RUNX1 Runt domain to CBFb | Q01196+Q13951 | AID 1496 | inhibition, % at 20 µM | hit rate 0.46% among 220,000 | Cerulean-Runt/Venus-CBFb FRET ratio 530/480, 1 h;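 active = inhibition over about 50% at 20 µM in the single-dose screen, limit read from the data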;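 note: 0% = DMSO wells and 100% = excess unlabeled CBFb competitor control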
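Measured by: fluorescence energy transfer, 422 nm excitation, 530/480 nm emission; test system: Cerulean-tagged RUNX1 Runt domain (FRET donor) fusion protein; buffer or medium: Tris pH 7.5 buffer with BSA; compound: one dose, 20 µM compound, 1% DMSO; times: two 1 h room-temperature incubations shielded from light; benchmarks: unlabeled CBFb 5 µM, positive control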
RanGTP-Imp inh: inhibitors of RanGTP-importin-beta interaction, primary screen, biochemical, FRET, CFP-Ran, YFP-importin-beta, homogeneous; cell-free CFP-Ran/YFP-importin-beta FRET ratio; hit rate 1.1% among 300,000; inhibition, % (no concentration beside the values);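 active = more than half of the replicate wells show a fall in the fluorescence ratio signal beyond about 16%, limit read from the data, passing the limit was not always enough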;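 note: 0% = DMSO wells and 100% = Ran loaded with GDP instead of GTP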
Hck Nef conf: Hck-Nef kinase inhibition, confirmation; shares compounds with Hck Nef HTS; Recombinant Hck-YEEI:Nef, Z-Lyte FRET kinase assay; calls only at 10 µM; hit rate 28% among 1,300; AID 463188;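 active = average inhibition of at least 50%, with Z-scores no higher than 3 in both the phospho-tyrosine peptide and fluorescence counterscreens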
The depositor's hits bear a star.

For COCCCn1c(=NC(=O)c2ccccc2)c(C#N)cc2c(=O)n3cccc(C)c3nc21 the results were TbHK1 inh -5, Hck Nef HTS 82*, Runt-SMMHC FRET 88*, Runt-CBFb FRET 24, RanGTP-Imp inh 49* and Hck Nef conf inactive.
`Cc1ccc(S(=O)(=O)N(C)C)cc1NC(=S)NCc1ccco1` gave TbHK1 inh -2, Hck Nef HTS 113*, Runt-SMMHC FRET 5, RanGTP-Imp inh -2 and Hck Nef conf active.
`COc1ccc(CN2CCOCCOCCN(Cc3ccc(OC)cc3)CCOCCOCC2)cc1` gave TbHK1 inh 2, Hck Nef HTS 7, Runt-SMMHC FRET -2, Runt-CBFb FRET 1 and RanGTP-Imp inh -3.
For CCN(CC)C(=O)Cc1c(O)c2ccccc2[nH]c1=O the results were TbHK1 inh -7, Hck Nef HTS 56*, Runt-SMMHC FRET 0, Runt-CBFb FRET 0, RanGTP-Imp inh -6 and Hck Nef conf active.
For CCCC(=O)Nc1nn(C)c2nc3cc(C)ccc3cc12 the results were Runt-SMMHC FRET -1, Runt-CBFb FRET 0 and RanGTP-Imp inh 6.
O=C(NC(Cc1ccccc1)C(=O)O)/C(=C\c1ccc(Br)cc1)NC(=O)c1ccc(Br)o1 (centres undefined) was read as RanGTP-Imp inh 12.
`COc1ccc(C(=O)N/C(=C\c2ccc3c(c2)OCO3)C(=O)Nc2ccc(C(=O)O)cc2)cc1` gave TbHK1 inh -12, Hck Nef HTS 54*, Runt-SMMHC FRET 2, Runt-CBFb FRET 1, RanGTP-Imp inh -1 and Hck Nef conf inactive.
`CCCCc1ccc(NC2=NCC(=O)N2CCc2ccccc2)cc1` gave TbHK1 inh 4, Hck Nef HTS 17, Runt-SMMHC FRET -3, Runt-CBFb FRET -1 and RanGTP-Imp inh 1.
Screening Cc1ccc2nc(N3CCC(C(=O)O)CC3)nc(-c3ccccc3)c2c1 returned TbHK1 inh 0, Hck Nef HTS 9, Runt-SMMHC FRET 65, Runt-CBFb FRET 15 and RanGTP-Imp inh 3.
Screening O=c1[nH][nH]c2c(N=Cc3ccccc3O)ccc(F)c12 returned TbHK1 inh 0, Hck Nef HTS 60*, Runt-SMMHC FRET 24, Runt-CBFb FRET 30 and Hck Nef conf inactive.
Screening O=C(N/N=C/c1ccc([N+](=O)[O-])o1)c1ccc(NS(=O)(=O)c2cccs2)cc1 returned TbHK1 inh -30, Hck Nef HTS 55*, Runt-SMMHC FRET -2, Runt-CBFb FRET 0, RanGTP-Imp inh 2 and Hck Nef conf inactive.
Screening O=C1N/C(=N\N=C\c2ccc3ncccc3c2)SC1Cc1ccc(SC(F)F)cc1 (centres undefined) returned TbHK1 inh -30, Hck Nef HTS 85*, Runt-SMMHC FRET -2, Runt-CBFb FRET -10 and Hck Nef conf active.
Screening O=C(Nc1cnn(Cc2ccccc2)c1)c1cc2nc(-c3ccco3)cc(C(F)(F)F)n2n1 returned TbHK1 inh -2, Hck Nef HTS 1, Runt-SMMHC FRET 6, Runt-CBFb FRET -4 and RanGTP-Imp inh 17*.
For N#Cc1c(-c2ccncc2)c2c([nH]c1=O)-c1ccccc1OC2 the results were TbHK1 inh -9, Hck Nef HTS 70*, Runt-CBFb FRET 11, RanGTP-Imp inh 56* and Hck Nef conf inactive.
`CCOc1cc(/C=C2\N=C(SCC)SC2=O)cc([N+](=O)[O-])c1OC(C)=O` gave TbHK1 inh -6, Hck Nef HTS 95*, Runt-SMMHC FRET -6, Runt-CBFb FRET 6, RanGTP-Imp inh 6 and Hck Nef conf active.
`CCOc1ccc(N2CC(O)=C(c3nc4ccccc4c(=O)[nH]3)C2=N)cc1` gave TbHK1 inh -21, Hck Nef HTS 55*, Runt-SMMHC FRET -5, Runt-CBFb FRET -1, RanGTP-Imp inh -1 and Hck Nef conf inactive.
COc1cc(/C=C(/C#N)C(=O)Nc2ccccc2)ccc1OCc1ccc(C(=O)O)cc1 was read as TbHK1 inh -20, Hck Nef HTS 138*, Runt-SMMHC FRET -10, Runt-CBFb FRET -5 and Hck Nef conf active.
Screening Cc1cccc(/N=C/c2c(O)[nH]c3ccccc23)n1 returned TbHK1 inh -30, Hck Nef HTS 9, Runt-SMMHC FRET -1, Runt-CBFb FRET 1 and RanGTP-Imp inh 3.
N#C/C(=C\c1c(N2CCOCC2)nc2ccccn2c1=O)C(=O)NC1CCS(=O)(=O)C1 (centres undefined) was read as TbHK1 inh -21, Hck Nef HTS 7, Runt-SMMHC FRET 82*, Runt-CBFb FRET 10 and RanGTP-Imp inh 3.
Cc1ccccc1NS(=O)(=O)c1cccc2nsnc12 was read as RanGTP-Imp inh 4.
Screening O=C(COc1cccc(C(F)(F)F)c1)NNC(=O)Cn1c(=O)cnc2ccccc21 returned RanGTP-Imp inh -7.
For CC1=C(C(N)=O)C(c2cccs2)NC(=O)N1 (centres undefined) the results were TbHK1 inh -4, Hck Nef HTS 32, Runt-SMMHC FRET -3, Runt-CBFb FRET 2 and RanGTP-Imp inh inconclusive.
`COc1ccc(/C=N/NC(=O)COc2cccc3cccnc23)cc1OC` gave TbHK1 inh -1, Hck Nef HTS 54*, Runt-SMMHC FRET 2, Runt-CBFb FRET -2, RanGTP-Imp inh inconclusive and Hck Nef conf inactive.
`Cc1cccc(NS(=O)(=O)c2ccc(C(=O)N3CCCC3)cc2)c1C` gave RanGTP-Imp inh 3.
CCC(=O)Oc1ccc2oc(=O)cc(C)c2c1 was read as TbHK1 inh -3, Hck Nef HTS 3, Runt-SMMHC FRET -2, Runt-CBFb FRET 0 and RanGTP-Imp inh -3.
For O=C(NC1=NCCS1)c1cc(-c2cccs2)nc2ccccc12 the results were TbHK1 inh -25, Hck Nef HTS 15, Runt-SMMHC FRET -1, Runt-CBFb FRET 1 and RanGTP-Imp inh 5.
CC(=O)c1ccc2c(c1)C1C=CCC1C(C(=O)O)N2 (centres undefined) was read as TbHK1 inh 1, Hck Nef HTS 74*, Runt-SMMHC FRET 43, Runt-CBFb FRET 28 and Hck Nef conf active.
For O=C(NCc1cc([N+](=O)[O-])ccc1O)c1cccc(NS(=O)(=O)c2ccccc2)c1 the results were RanGTP-Imp inh -8.
CCCCn1c(N)c(N(CCC(C)C)C(=O)CN2C(=O)C3CCCCC3C2=O)c(=O)[nH]c1=O (centres undefined) was read as RanGTP-Imp inh 2.
